Experimental data published in ChEMBL document CHEMBL1649147, “Antistaphylococcal activity of dihydrophthalazine antifolates, a family of novel antibacterial drugs” (2009).
In brackets after ≈: the same amount, converted by molar mass.

Tests used:
[1] = system: Staphylococcus aureus; experiment: Antibacterial activity against methicillin-resistant Staphylococcus aureus ATCC 43300 after 9 passages by agar dilution method; type: functional; conditions: ATCC43300
In short: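 Serial passage under drug. Inoculum was ~1 × 10^6 CFU/ml from overnight MHA growth, in 1 ml MHB at 35°C for 24 h. Drug ranged from 4 log2 steps above to 3 log2 steps below the MIC. […] MIC change is given as log2 steps.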

[2] = system: Staphylococcus aureus; experiment: Antibacterial activity against methicillin-resistant Staphylococcus aureus by agar dilution method; type: functional
In short: (§1)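 Agar dilution on Mueller-Hinton agar per CLSI guidelines. S. aureus ATCC 29213 and E. faecalis ATCC 29212 were run with each set, and test MICs were accepted only when the control strains fell within acceptable ranges.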

[3] = system: Staphylococcus aureus; experiment: Antibacterial activity against methicillin-resistant Staphylococcus aureus 507 by broth macrodilution method; type: functional
[4] = system: Staphylococcus aureus; experiment: Antibacterial activity against Tmp-resistant Staphylococcus aureus by agar dilution method; type: functional
In short: (§2)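 MICs by agar dilution on Mueller-Hinton agar following CLSI guidelines. S. aureus ATCC 29213 and E. faecalis ATCC 29212 were run as quality controls with each set, and test-strain MICs were kept only if control MICs fell within acceptable ranges.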

[5] = system: Staphylococcus epidermidis; experiment: Antibacterial activity against methicillin-resistant coagulase-negative Staphylococcus epidermidis 225 by broth macrodilution method; type: functional
[6] = system: Staphylococcus aureus; experiment: Antibacterial activity against methicillin-resistant Staphylococcus aureus 145 by broth macrodilution method; type: functional
[7] = system: Staphylococcus epidermidis; experiment: Antibacterial activity against methicillin-susceptible coagulase-negative Staphylococcus epidermidis 057 by broth macrodilution method; type: functional
[8] = system: Staphylococcus aureus; experiment: Antibacterial activity against methicillin-susceptible Staphylococcus aureus by agar dilution method; type: functional; in short: as §1
[9] = system: Staphylococcus epidermidis; experiment: Antibacterial activity against methicillin-resistant, Linezolid non-susceptible coagulase-negative Staphylococcus epidermidis 345 by agar dilution method; type: functional
[10] = system: Staphylococcus aureus; experiment: Antibacterial activity against methicillin-resistant Staphylococcus aureus ATCC 43300 by broth macrodilution method; type: functional; conditions: ATCC43300
[11] = system: coagulase-negative staphylococci; experiment: Antibacterial activity against methicillin-resistant coagulase-negative staphylococci by agar dilution method
[12] = system: Staphylococcus epidermidis; experiment: Antibacterial activity against methicillin-resistant coagulase-negative Staphylococcus epidermidis 197 by broth macrodilution method; type: functional
[13] = system: Staphylococcus aureus; experiment: Antibacterial activity against methicillin-susceptible, vancomycin-intermediate Staphylococcus aureus 505 by broth macrodilution method; type: functional
[14] = system: Staphylococcus aureus; experiment: Antibacterial activity against vancomycin-resistant Staphylococcus aureus VRS1 by broth macrodilution method; type: functional
In short: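 Michigan VRSA strain, one of 12 staphylococci later used in time-kill studies. MIC was determined by broth macrodilution and reported in μg/ml.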

[15] = system: Staphylococcus aureus; experiment: Antibacterial activity against Tmp-susceptible Staphylococcus aureus by agar dilution method; type: functional; in short: as §2
[16] = system: Staphylococcus epidermidis; experiment: Antibacterial activity against methicillin-resistant, vancomycin-intermediate coagulase-negative Staphylococcus epidermidis 225 after 11 passages by agar dilution method; type: functional
In short: (§3)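 Daily serial passage for up to 50 days at 35°C for 24 h in 1 ml MHB. […] Each transfer used 10 µl from the tube nearest the MIC (1–2 dilutions below) with the same turbidity as the drug-free control. […] MICs were measured by agar dilution, with changes given as log2 steps.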

[17] = system: Staphylococcus aureus; experiment: Antibacterial activity against Tmp-susceptible coagulase-negative Staphylococcus aureus by agar dilution method; type: functional; in short: as §2
[18] = system: coagulase-negative staphylococci; experiment: Antibacterial activity against methicillin-susceptible coagulase-negative staphylococci by agar dilution method
[19] = system: Staphylococcus aureus; experiment: Antibacterial activity against methicillin-resistant and vancomycin-resistant Staphylococcus aureus VRS1 by agar dilution method; type: functional; in short: as §1
[20] = system: Staphylococcus epidermidis; experiment: Antibacterial activity against methicillin-susceptible coagulase-negative Staphylococcus epidermidis 057 after 9 passages by agar dilution method; type: functional; in short: as §3
[21] = system: Staphylococcus epidermidis; experiment: Antibacterial activity against methicillin-resistant coagulase-negative Staphylococcus epidermidis 074 by broth macrodilution method; type: functional
[22] = system: Staphylococcus epidermidis; experiment: Antibacterial activity against methicillin-resistant, Linezolid non-susceptible coagulase-negative Staphylococcus epidermidis 345 after 9 passages by agar dilution method; type: functional; in short: as §3
[23] = system: coagulase-negative staphylococci; experiment: Antibacterial activity against Tmp-resistant coagulase-negative staphylococci by agar dilution method
[24] = system: Staphylococcus aureus; experiment: Antibacterial activity against methicillin-resistant Staphylococcus aureus 145 after 10 passages by agar dilution method; type: functional
[25] = system: Staphylococcus epidermidis; experiment: Antibacterial activity against methicillin-resistant coagulase-negative Staphylococcus epidermidis 197 after 12 passages by agar dilution method; type: functional; in short: as §3
[26] = system: Staphylococcus epidermidis; experiment: Antibacterial activity against methicillin-resistant, vancomycin-intermediate coagulase-negative Staphylococcus epidermidis 225 by agar dilution method; type: functional; in short: as §1
[27] = system: Staphylococcus aureus; experiment: Antibacterial activity against methicillin-susceptible Staphylococcus aureus ATCC 29213 after 9 passages by agar dilution method; type: functional; conditions: ATCC29213; in short: as §3
[28] = system: coagulase-negative staphylococci; experiment: Antibacterial activity against Tmp-susceptible coagulase-negative staphylococci by agar dilution method
[29] = system: Staphylococcus aureus; experiment: Antibacterial activity against methicillin-susceptible Staphylococcus aureus 505 by broth macrodilution method; type: functional
[30] = system: Staphylococcus epidermidis; experiment: Antibacterial activity against methicillin-susceptible coagulase-negative Staphylococcus epidermidis 051 after 9 passages by agar dilution method; type: functional; in short: as §3
[31] = system: Staphylococcus epidermidis; experiment: Antibacterial activity against methicillin-resistant coagulase-negative Staphylococcus epidermidis 345 by broth macrodilution method; type: functional
[32] = system: Staphylococcus aureus; experiment: Antibacterial activity against methicillin-susceptible Staphylococcus aureus ATCC 29213 by broth macrodilution method; type: functional; conditions: ATCC29213
[33] = system: Staphylococcus epidermidis; experiment: Antibacterial activity against methicillin-susceptible coagulase-negative Staphylococcus epidermidis 051 by broth macrodilution method; type: functional
[34] = system: Staphylococcus aureus; experiment: Antibacterial activity against methicillin-susceptible, vancomycin-intermediate Staphylococcus aureus 505 after 9 passages by agar dilution method; type: functional; in short: as §3
[35] = system: Staphylococcus aureus; experiment: microbe, parasite or virus in culture; conditions: ATCC29213
[36] = system: Staphylococcus aureus; experiment: microbe, parasite or virus in culture; conditions: ATCC43300
[37] = system: Staphylococcus epidermidis; experiment: Antibacterial activity against methicillin-resistant coagulase-negative Staphylococcus epidermidis 197 after 50 passages by agar dilution method; type: functional
In short: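 Daily serial passage for up to 50 days at 35°C for 24 h in 1 ml MHB. Each transfer used 10 µl from the tube nearest the MIC (1–2 dilutions below) with the same turbidity as the drug-free control. MICs were measured by agar dilution, with changes given as log2 steps.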

[38] = system: Staphylococcus aureus; experiment: microbe, parasite or virus in culture; conditions: 505

SMILES: CO[C@H]1/C=C/O[C@@]2(C)Oc3c(C)c(O)c4c(O)c(c(/C=N/N5CCN(C)CC5)c(O)c4c3C2=O)NC(=O)/C(C)=C\C=C\[C@H](C)[C@H](O)[C@@H](C)[C@@H](O)[C@@H](C)[C@H](OC(C)=O)[C@@H]1C [RIFAMPIN]
- MIC [1]: > 128 µg/mL
- MIC50 [2]: 0.016 µg/mL (≈ 0.0194 µM)
- MIC90 [2]: 0.016 µg/mL (≈ 0.0194 µM)
- MIC [3]: 4 µg/mL (≈ 4.86 µM)
- MIC50 [4]: 0.008 µg/mL (≈ 0.00972 µM)
- MIC90 [4]: > 16 µg/mL
- MIC [5]: 0.03 µg/mL (≈ 0.0365 µM)
- MIC [6]: 0.008 µg/mL (≈ 0.00972 µM)
- MIC [7]: 0.03 µg/mL (≈ 0.0365 µM)
- MIC50 [8]: 0.008 µg/mL (≈ 0.00972 µM)
- MIC90 [8]: 0.016 µg/mL (≈ 0.0194 µM)
- MIC [9]: 0.008 µg/mL (≈ 0.00972 µM)
- MIC [10]: 0.004 µg/mL (≈ 0.00486 µM)
- MIC50 [11]: 0.008 µg/mL (≈ 0.00972 µM)
- MIC90 [11]: 2 µg/mL (≈ 2.43 µM)
- MIC [12]: 0.03 µg/mL (≈ 0.0365 µM)
- MIC [13]: 0.016 µg/mL (≈ 0.0194 µM)
- MIC [14]: > 128 µg/mL
- MIC50 [15]: 0.016 µg/mL (≈ 0.0194 µM)
- MIC90 [15]: 0.016 µg/mL (≈ 0.0194 µM)
- MIC [16]: > 128 µg/mL
- MIC [17]: ≤ 0.004 µg/mL
- MIC [18]: ≤ 0.004 µg/mL
- MIC90 [18]: 0.016 µg/mL (≈ 0.0194 µM)
- MIC [19]: > 32 µg/mL
- MIC [20]: > 128 µg/mL
- MIC [21]: 0.03 µg/mL (≈ 0.0365 µM)
- MIC [22]: > 128 µg/mL
- MIC50 [23]: 0.008 µg/mL (≈ 0.00972 µM)
- MIC90 [23]: > 16 µg/mL
- MIC [24]: > 128 µg/mL
- MIC [25]: > 128 µg/mL
- MIC [26]: 0.016 µg/mL (≈ 0.0194 µM)
- MIC [27]: > 128 µg/mL
- MIC50 [28]: 0.008 µg/mL (≈ 0.00972 µM)
- MIC90 [28]: 0.016 µg/mL (≈ 0.0194 µM)
- MIC [29]: 0.03 µg/mL (≈ 0.0365 µM)
- MIC [30]: > 128 µg/mL
- MIC [31]: 0.016 µg/mL (≈ 0.0194 µM)
- MIC [32]: 0.008 µg/mL (≈ 0.00972 µM)
- MIC [33]: 0.016 µg/mL (≈ 0.0194 µM)
- MIC [34]: > 128 µg/mL

SMILES: COc1cc(Cc2cnc(N)nc2N)cc(OC)c1OC [TRIMETHOPRIM]
- MIC [35]: > 128 µg/mL
- MIC [2]: ≤ 0.008 µg/mL
- MIC50 [2]: 0.5 µg/mL (≈ 1.72 µM)
- MIC [3]: 128 µg/mL (≈ 441 µM)
- MIC [4]: 32 µg/mL (≈ 110 µM)
- MIC50 [4]: > 128 µg/mL
- MIC [5]: > 128 µg/mL
- MIC [6]: > 128 µg/mL
- MIC [7]: 128 µg/mL (≈ 441 µM)
- MIC50 [8]: 0.5 µg/mL (≈ 1.72 µM)
- MIC90 [8]: > 128 µg/mL
- MIC [9]: > 128 µg/mL
- MIC [36]: > 128 µg/mL
- MIC [10]: 1 µg/mL (≈ 3.44 µM)
- MIC50 [11]: 128 µg/mL (≈ 441 µM)
- MIC [12]: 0.5 µg/mL (≈ 1.72 µM)
- MIC [13]: 1 µg/mL (≈ 3.44 µM)
- MIC [14]: > 128 µg/mL
- MIC50 [15]: 0.5 µg/mL (≈ 1.72 µM)
- MIC90 [15]: 0.5 µg/mL (≈ 1.72 µM)
- MIC [17]: 0.03 µg/mL (≈ 0.103 µM)
- MIC90 [18]: 64 µg/mL (≈ 220 µM)
- MIC [19]: > 128 µg/mL
- MIC [37]: 64 µg/mL (≈ 220 µM)
- MIC [21]: 4 µg/mL (≈ 13.8 µM)
- MIC50 [23]: > 128 µg/mL
- MIC [26]: > 128 µg/mL
- MIC50 [28]: 0.25 µg/mL (≈ 0.861 µM)
- MIC90 [28]: 2 µg/mL (≈ 6.89 µM)
- MIC [29]: 1 µg/mL (≈ 3.44 µM)
- MIC [31]: > 128 µg/mL
- MIC [32]: 1 µg/mL (≈ 3.44 µM)
- MIC [33]: 128 µg/mL (≈ 441 µM)
- MIC [38]: > 128 µg/mL
